Shown are actives, neighbours in structure and some others; about 1.8% of the full set was active somewhere.
Autophagy mod – alters autophagy in cells. MEF GFP-LC3 puncta imaging; test concentration mostly 10 µM. calls only at 10 µM (by protocol). 190,000 compounds, 0.98% hits. AID 463193;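 active = percentage of spot-positive cells more than 3 SD above its plate mean, without a fluorescence outlier flag or 80% toxicity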
MDM2 E3 inh – inhibitors of human Mdm2 E3 ubiquitin ligase. Q00987. cell-based MDM2 ubiquitination luciferase reporter, 2 h; 0 = plate control, 100 = twice control, blank-subtracted. signal enhancement, % at 5 µM. 210,000 compounds, 0.11% hits. AID 1230;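 active = signal enhancement of 30% or more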;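 note: luminescence tracks abundance of the self-degrading MDM2-luciferase fusion protein; higher signal means inhibition of MDM2 E3 ligase activity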
Target sequence (Q00987 whole entry, looked up, the tested form may be a part): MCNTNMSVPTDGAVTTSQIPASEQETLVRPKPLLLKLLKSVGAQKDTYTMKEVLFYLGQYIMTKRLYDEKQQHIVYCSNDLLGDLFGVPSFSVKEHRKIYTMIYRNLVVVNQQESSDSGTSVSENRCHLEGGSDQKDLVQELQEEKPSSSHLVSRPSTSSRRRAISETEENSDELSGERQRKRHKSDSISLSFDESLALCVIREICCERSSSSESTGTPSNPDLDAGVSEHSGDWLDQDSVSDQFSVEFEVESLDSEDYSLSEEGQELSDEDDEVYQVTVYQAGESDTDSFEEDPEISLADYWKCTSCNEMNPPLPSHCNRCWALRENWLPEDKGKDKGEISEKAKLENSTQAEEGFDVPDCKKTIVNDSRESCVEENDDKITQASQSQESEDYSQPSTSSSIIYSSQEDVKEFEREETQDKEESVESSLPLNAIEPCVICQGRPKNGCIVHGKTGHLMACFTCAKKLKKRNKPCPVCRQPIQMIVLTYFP
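test system = mammalian cells stably expressing self-ubiquitinating, self-degrading MDM2 E3–luciferase fusion | quantity = 2000 cells/well | incubation = cell settling 4 h, compound treatment 2 h, both 37 °C | signal = luminescence with SteadyLite reagent, 15 min at room temperature | evaluation = % enhancement relative to plate controls after blank subtraction | benchmarks = plate controls and plate blanks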
TNF death inh – blocks TNF-alpha induced death of Jurkat FADD-/- cells; Jurkat FADD-/- TNF necroptosis rescue, ATP luminescence, 24 h; 0 = TNF only, 100 = no-TNF cells; activation (protection from cell death), % at 10 µM; 220,000 compounds, 0.068% hits; AID 463075;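 active = activation, meaning protection from cell death, of at least 50% relative to plate controls; inactive = activation below 50%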;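 note: necroptosis triggered by 40 ng/mL TNF-alpha added together with compound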
Dynein transport – dynein cargo transport inhibition | z-score, hits read low | 3617.4 mouse cells, GR-EGFP nuclear translocation imaging; test concentration mostly 20 µM; stimulated with dexamethasone, 1 µM; hits give low values | AID 1381 | 220,000 compounds, 0.47% hits;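 active = plate z-score of nuclear minus cytoplasmic receptor signal below a set negative limit, without overly bright fluorescence or cell loss, cut at about -3.5 in these data, passing the limit was not always enough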;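 note: z-score of nuclear minus cytoplasmic ring GR-EGFP intensity difference per well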
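medium = tetracycline-free induction medium containing charcoal-stripped FBS | also added = 1.0 µM final dexamethasone stimulus | schedule = 48 h induction, 1 h compound, 30 min dex at 37 °C | technique = fixed, Hoechst-stained cells imaged at 10x for EGFP | measure = GR-EGFP nuclear translocation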
L929 necroptosis – blocks zVAD induced death of L929 cells; L929 zVAD necroptosis rescue, ATP luminescence, 24 h; with zVAD 60 µM; viability rescue, % at 10 µM; 220,000 compounds, 0.38% hits; AID 1377;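 active = activation, scaled between plate controls, above about 75%, limit read from the data; inactive = activation under that limit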
A number is an active result; – = inactive; · = not tested or not shown; + = active, no number.

SMILES	Autophagy mod	MDM2 E3 inh	TNF death inh	Dynein transport	L929 necroptosis
CC(C)C1C(C#N)=C(N)Oc2n[nH]c(-c3ccc4ccccc4c3)c21 (stereo unspecified)	+	·	–	–	–
CC(C)c1ccc2c(c1)[C@H]1OCC[C@H]1[C@@H](c1cccs1)N2	+	–	–	–	–
O=C(Nc1ccccc1O)c1ccccc1O	–	–	–	–	–
OC1(c2ccccc2)CN(c2ccccc2)C2=[N+]1CCS2 (stereo unspecified)	–	–	–	–	–
c1ccc(Nc2nc(N3CCCCC3)nc(N3CCCCC3)n2)cc1	–	–	–	–	–
CC1(C)CC2(CC(c3ccccc3F)c3ccc(O)c(O)c3O2)NC(=S)N1 (stereo unspecified)	–	–	–	–	–
C=CCC1(N(C(C)=O)c2ccccc2C)CCCCC1	–	–	–	–	–
Cc1noc(C)c1C(=O)OC(C)C(=O)Nc1ccc(S(=O)(=O)NC(C)C)cc1 (stereo unspecified)	–	–	–	–	–
Cc1ccccc1NC(=S)NCCO	+	–	–	–	–
O=[N+]([O-])C1=CC=C2C(=NC3(CCCCC3)N2O)C1=NCCc1ccccc1	–	30.7	–	–	–
O=C(COc1ccccc1)N1CCN(S(=O)(=O)c2cccc([N+](=O)[O-])c2)CC1	–	–	–	–	–
CCCc1[nH]nc2c1C1(C(=O)N(C(C)C)c3ccccc31)C(C#N)=C(N)O2 (stereo unspecified)	+	–	–	–	–
O=C(O)c1ccc2c(c1)N(Cc1ccccc1F)C(=O)c1ccccc1S2=O (stereo unspecified)	·	71.0	–	–	–
Cc1cccc(NC(=S)N(Cc2ccc(Cl)cc2)Cc2ccc(C(=O)O)cc2)c1	+	–	–	–	–
Cn1cnnc1SCC(=O)Nc1ccccc1Oc1ccccc1	–	–	–	–	–
Fc1cccc(/C=N/Nc2ccc3ccccc3n2)c1	–	–	–	–	–
CC(C)C1C(C#N)=C(N)Oc2n[nH]c(-c3cccs3)c21 (stereo unspecified)	–	–	–	–	–
O=C(Nc1ccccc1)c1ccc(-c2ccc(Br)cc2)o1	–	–	–	–	·
Cc1ccc(-n2c(O)c(C=Nc3ccc4c(c3)OCO4)c3ccccc3c2=O)cc1C	+	–	–	–	–
O=C(Nc1ccc(N2CCCCC2)c(Cl)c1)c1ccc(N2CCOCC2)c([N+](=O)[O-])c1	–	–	–	–	–
CCOc1ccccc1C(=O)Nc1cc(OC)ccc1OC	+	–	–	–	–
Cc1cccc(CN2C(=O)N/C(=C/c3ccc(C)s3)C2=O)c1	+	–	–	–	–
Cc1ccc(CNC(=O)c2ccccc2NC(=O)CSc2nnnn2C)cc1	+	–	–	–	–
Nc1ccc(Sc2ccc([N+](=O)[O-])cc2)cc1	–	–	–	–	–
Cc1ccc(N)c(C(O)(C(F)(F)F)C(F)(F)F)c1	+	–	–	–	–
SMILES	Autophagy mod	MDM2 E3 inh	TNF death inh	Dynein transport	L929 necroptosis
Cc1ccc(-n2sc3ccccc3c2=O)cc1S(=O)(=O)N1CCCCC1	–	–	–	–	–
Fc1ccc(C[n+]2csc3ccccc32)cc1	–	–	–	–	–
COc1ccc(OC)c(NS(=O)(=O)c2ccc(N3CCCC3=O)cc2)c1	+	–	–	–	–
CCCCCCSc1nsc(NC(=O)CCC)n1	–	–	–	–	–
O=C(CSc1nc2ccccc2c(=O)n1CCCN1CCOCC1)c1c[nH]c2ccccc12	+	–	–	–	–
CCOC(=O)c1[nH]c(C)c(C(=O)c2cc(F)ccc2F)c1C	+	–	–	–	–
Cc1ccc2nc(NCCO)nc(-c3ccccc3)c2c1	–	–	–	–	–
Cc1cccc(NC(=O)Nc2cccc(C)n2)n1	–	–	–	–	–
CSc1ccc(N=Nc2c(C)[nH]n(C)c2=O)cc1	·	–	–	–	–
COC(=O)[C@@H](NC(=O)O[C@@H]1C(=O)c2cc(Br)ccc2O[C@H]1c1cccc(OC)c1)C(C)C	–	·	–	–	–
NS(=O)(=O)c1cccc(NC(=O)CSc2nc3ccccc3c(=O)n2CCCN2CCOCC2)c1	+	–	–	–	–
COc1ccc(-n2c(O)c(C=Nc3ccccc3)c3ccccc3c2=O)cc1OC	·	–	–	–	–
COc1ccc(CCNC(=O)CCC(=O)Nc2nnc(C(C)C)s2)cc1OC	–	–	–	–	–
CCC(C(=O)O)P(=O)(c1ccc(Cl)cc1)c1ccc(Cl)cc1 (stereo unspecified)	–	–	–	–	–
CCCCOc1ccc(-c2cnc3ccccc3n2)cc1	–	–	–	–	–
Cc1nc2oc(C(=O)c3ccc(Br)cc3)c(N)c2c2c1COC(C)(C)C2	+	–	–	–	–
COc1ccc2nc(N3C(=O)/C(=C/c4ccccc4)NC3=S)sc2c1	+	–	–	–	–
CC(C)(C)c1ccc(OCCCNCc2ccccc2)cc1	–	–	–	–	–
COc1ccccc1NS(=O)(=O)c1cc(NC(=O)/C=C/c2cccs2)ccc1N1CCOCC1	–	–	–	–	–
CN1CCN(CCCNC(=O)c2ccc(/C=C3\Sc4ccccc4N(Cc4ccc(F)cc4)C3=O)cc2)CC1	–	–	–	–	–
CCN1CCN(CCNC(=O)c2ccc(/C=C3\Sc4ccccc4N(Cc4ccccc4F)C3=O)cc2)CC1	+	–	–	–	–
CC(=O)c1sc(NC(=O)c2cc(=O)c3ccccc3o2)nc1C	+	–	–	–	–
CCn1c(C)c(C(C)=O)c(N2CCN(C(c3ccccc3)c3ccccc3)CC2)nc1=S	+	–	–	–	–
Cc1cccc(NC(=O)c2cc(-c3ccc(C)s3)nc3ccccc23)n1	+	–	–	–	–
OCc1ccccc1N=c1ssnc1Cl	–	–	–	–	–
SMILES	Autophagy mod	MDM2 E3 inh	TNF death inh	Dynein transport	L929 necroptosis
COc1ccc(-n2c(O)c(C=Nc3ccccc3)c3ccccc3c2=O)cc1	+	–	–	–	–
Cc1nn(C)c(Cl)c1CN1CCC(CO)(CC2CCCCO2)CC1 (stereo unspecified)	–	–	–	–	–
Cc1noc(C)c1C(=O)Nc1nnc(CC(C)C)s1	·	–	–	–	–
CCOc1ccc(N(C(=O)CNC(=O)c2cccs2)C(C(=O)NCC2CCCO2)c2ccc(OC)c(OC)c2)cc1 (stereo unspecified)	+	–	–	–	–
CCOC(=O)c1ccc(Nc2ncnc3ccccc23)cc1	–	–	–	–	–
COc1ccc(-c2ccc(C#N)c(SCC(=O)Nc3sc4c(c3C#N)CCC4)n2)cc1OC	+	–	–	–	–
Cc1cc(C)c2ccc3c(C)c(C)nc3c2[nH]1	+	–	–	–	–
CCOc1ccc2nc(N3C(=O)/C(=C/c4ccccc4)NC3=S)sc2c1	+	–	–	–	–

High-throughput results deposited in PubChem BioAssay by several laboratories.
